Experimental data published in ChEMBL document CHEMBL3734675, “Synthesis, antimycobacterial and antibacterial activity of fluoroquinolone derivatives containing an 3-alkoxyimino-4-(cyclopropylanimo)methylpyrrolidine moiety” (2015).
In brackets after ≈: the same amount, converted by molar mass.

Experiments:
Format in all cases: functional
Escherichia coli [1] = experiment: Antibacterial activity against Escherichia coli ATCC 25922 after 18 to 24 hrs by two-fold serial dilution method
Method in brief: (§1)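 Twofold serial dilution in agar media against Gram-positive and Gram-negative strains. Plates incubated at 35 °C for 18–24 h. MIC read as the lowest compound concentration giving complete inhibition of bacterial growth.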

Escherichia coli [2] = experiment: Antibacterial activity against extended-spectrum beta-lactamase producing Escherichia coli 14-1 after 18 to 24 hrs by two-fold serial dilution method; method in brief: as §1
Escherichia coli [3] = experiment: Antibacterial activity against extended-spectrum beta-lactamase producing Escherichia coli 14-2 after 18 to 24 hrs by two-fold serial dilution method; method in brief: as §1
Escherichia coli [4] = experiment: Antibacterial activity against Escherichia coli 14-1 after 18 to 24 hrs by two-fold serial dilution method; method in brief: as §1
Escherichia coli [5] = experiment: Antibacterial activity against Escherichia coli 14-2 after 18 to 24 hrs by two-fold serial dilution method; method in brief: as §1
Klebsiella pneumoniae [6] = experiment: Antibacterial activity against extended-spectrum beta-lactamase producing Klebsiella pneumoniae 14-17 after 18 to 24 hrs by two-fold serial dilution method; method in brief: as §1
Klebsiella pneumoniae [7] = experiment: Antibacterial activity against extended-spectrum beta-lactamase producing Klebsiella pneumoniae 14-18 after 18 to 24 hrs by two-fold serial dilution method; method in brief: as §1
Klebsiella pneumoniae [8] = experiment: Antibacterial activity against extended-spectrum beta-lactamase producing Klebsiella pneumoniae 14-19 after 18 to 24 hrs by two-fold serial dilution method; method in brief: as §1
Klebsiella pneumoniae [9] = experiment: Antibacterial activity against Klebsiella pneumoniae 14-1 after 18 to 24 hrs by two-fold serial dilution method; method in brief: as §1
Klebsiella pneumoniae [10] = experiment: Antibacterial activity against Klebsiella pneumoniae 14-2 after 18 to 24 hrs by two-fold serial dilution method; method in brief: as §1
Klebsiella pneumoniae [11] = experiment: Antibacterial activity against Klebsiella pneumoniae 14-3 after 18 to 24 hrs by two-fold serial dilution method; method in brief: as §1
Klebsiella pneumoniae [12] = experiment: Antibacterial activity against Klebsiella pneumoniae 14-4 after 18 to 24 hrs by two-fold serial dilution method; method in brief: as §1
Pseudomonas aeruginosa [13] = experiment: Antibacterial activity against Pseudomonas aeruginosa ATCC 27853 after 18 to 24 hrs by two-fold serial dilution method; method in brief: as §1
Pseudomonas aeruginosa [14] = experiment: Antibacterial activity against Pseudomonas aeruginosa 14-9 after 18 to 24 hrs by two-fold serial dilution method; method in brief: as §1
Pseudomonas aeruginosa [15] = experiment: Antibacterial activity against Pseudomonas aeruginosa 14-14 after 18 to 24 hrs by two-fold serial dilution method; method in brief: as §1
Pseudomonas aeruginosa [16] = experiment: Antibacterial activity against Pseudomonas aeruginosa 14-15 after 18 to 24 hrs by two-fold serial dilution method; method in brief: as §1
Pseudomonas aeruginosa [17] = experiment: Antibacterial activity against Pseudomonas aeruginosa 14-16 after 18 to 24 hrs by two-fold serial dilution method; method in brief: as §1
Staphylococcus aureus [18] = experiment: Antibacterial activity against Staphylococcus aureus CMCC 26003 after 18 to 24 hrs by two-fold serial dilution method; method in brief: as §1
Staphylococcus aureus [19] = experiment: Antibacterial activity against methicillin-sensitive Staphylococcus aureus 14-1 after 18 to 24 hrs by two-fold serial dilution method; method in brief: as §1
Staphylococcus aureus [20] = experiment: Antibacterial activity against methicillin-sensitive Staphylococcus aureus 14-3 after 18 to 24 hrs by two-fold serial dilution method; method in brief: as §1
Staphylococcus aureus [21] = experiment: Antibacterial activity against methicillin-sensitive Staphylococcus aureus 14-4 after 18 to 24 hrs by two-fold serial dilution method; method in brief: as §1
Staphylococcus aureus [22] = experiment: Antibacterial activity against methicillin-resistant Staphylococcus aureus 14-4 after 18 to 24 hrs by two-fold serial dilution method
Method in brief: (§2)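 Agar media, standard twofold serial dilution. MIC is the lowest concentration giving complete inhibition of bacterial growth after incubation at 35 °C for 18–24 h. Ciprofloxacin and levofloxacin were run as comparators.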

Staphylococcus aureus [23] = experiment: Antibacterial activity against methicillin-resistant Staphylococcus aureus 14-5 after 18 to 24 hrs by two-fold serial dilution method; method in brief: as §2
[24] = system: Staphylococcus epidermidis; experiment: Antibacterial activity against methicillin-sensitive Staphylococcus epidermidis 14-2 after 18 to 24 hrs by two-fold serial dilution method; method in brief: as §1
[25] = system: Staphylococcus epidermidis; experiment: Antibacterial activity against methicillin-resistant Staphylococcus epidermidis 14-21 after 18 to 24 hrs by two-fold serial dilution method; method in brief: as §2
[26] = system: Staphylococcus epidermidis; experiment: Antibacterial activity against methicillin-resistant Staphylococcus epidermidis 14-22 after 18 to 24 hrs by two-fold serial dilution method; method in brief: as §2
[27] = system: Staphylococcus epidermidis; experiment: Antibacterial activity against methicillin-resistant Staphylococcus epidermidis 14-37 after 18 to 24 hrs by two-fold serial dilution method; method in brief: as §2
[28] = system: Staphylococcus epidermidis; experiment: Antibacterial activity against methicillin-resistant Staphylococcus epidermidis 14-39 after 18 to 24 hrs by two-fold serial dilution method; method in brief: as §2
Streptococcus pneumoniae = experiment: Antibacterial activity against methicillin-resistant Streptococcus pneumoniae ATCC 19615 after 18 to 24 hrs by two-fold serial dilution method; method in brief: as §2
Enterococcus faecium [29] = experiment: Antibacterial activity against Enterococcus faecium 14-2 after 18 to 24 hrs by two-fold serial dilution method; method in brief: as §1
Enterococcus faecium [30] = experiment: Antibacterial activity against Enterococcus faecium 14-5 after 18 to 24 hrs by two-fold serial dilution method; method in brief: as §1
Enterococcus faecium [31] = experiment: Antibacterial activity against Enterococcus faecium 14-6 after 18 to 24 hrs by two-fold serial dilution method; method in brief: as §1
Enterococcus faecalis [32] = experiment: Antibacterial activity against Enterococcus faecalis 14-1 after 18 to 24 hrs by two-fold serial dilution method; method in brief: as §1
Enterococcus faecalis [33] = experiment: Antibacterial activity against Enterococcus faecalis 14-2 after 18 to 24 hrs by two-fold serial dilution method; method in brief: as §1

`CCO/N=C1/CN(c2c(F)cc3c(=O)c(C(=O)O)cn([C@@H]4C[C@@H]4F)c3c2OC)CC1CNC1CC1` (stereo partly drawn) was tested, and the MIC (Escherichia coli [1]) was 2 µg/mL (≈ 4.08 µM), the MIC (Escherichia coli [2]) was 4 µg/mL (≈ 8.15 µM) and the MIC (Escherichia coli [3]) was > 32 µg/mL. The MIC (Escherichia coli [4]) was > 32 µg/mL, the MIC (Escherichia coli [5]) was > 32 µg/mL and the MIC (Klebsiella pneumoniae [6]) was 32 µg/mL (≈ 65.2 µM). For the same compound, the MIC (Klebsiella pneumoniae [7]) was 32 µg/mL (≈ 65.2 µM), the MIC (Klebsiella pneumoniae [8]) was > 32 µg/mL and the MIC (Klebsiella pneumoniae [9]) was > 32 µg/mL. For the same compound, the MIC (Klebsiella pneumoniae [10]) was > 32 µg/mL, the MIC (Klebsiella pneumoniae [11]) was > 32 µg/mL and the MIC (Klebsiella pneumoniae [12]) was > 32 µg/mL. The MIC (Pseudomonas aeruginosa [13]) was 16 µg/mL (≈ 32.6 µM), the MIC (Pseudomonas aeruginosa [14]) was 32 µg/mL (≈ 65.2 µM) and the MIC (Pseudomonas aeruginosa [15]) was 32 µg/mL (≈ 65.2 µM). For the same compound, the MIC (Pseudomonas aeruginosa [16]) was 32 µg/mL (≈ 65.2 µM), the MIC (Pseudomonas aeruginosa [17]) was 32 µg/mL (≈ 65.2 µM) and the MIC (Staphylococcus aureus [18]) was 0.06 µg/mL (≈ 0.122 µM). For the same compound, the MIC (Staphylococcus aureus [19]) was 8 µg/mL (≈ 16.3 µM), the MIC (Staphylococcus aureus [20]) was 0.03 µg/mL (≈ 0.0612 µM) and the MIC (Staphylococcus aureus [21]) was 0.06 µg/mL (≈ 0.122 µM). For the same compound, the MIC (Staphylococcus aureus [22]) was 8 µg/mL (≈ 16.3 µM), the MIC (Staphylococcus aureus [23]) was 16 µg/mL (≈ 32.6 µM) and the MIC [24] was 16 µg/mL (≈ 32.6 µM). It also gave an MIC [25] of 8 µg/mL (≈ 16.3 µM), an MIC [26] of 8 µg/mL (≈ 16.3 µM) and an MIC [27] of 8 µg/mL (≈ 16.3 µM). For the same compound, the MIC [28] was 4 µg/mL (≈ 8.15 µM), the MIC (Streptococcus pneumoniae) was 0.25 µg/mL (≈ 0.51 µM) and the MIC (Enterococcus faecium [29]) was 8 µg/mL (≈ 16.3 µM). For the same compound, the MIC (Enterococcus faecium [30]) was 4 µg/mL (≈ 8.15 µM), the MIC (Enterococcus faecium [31]) was 16 µg/mL (≈ 32.6 µM) and the MIC (Enterococcus faecalis [32]) was 32 µg/mL (≈ 65.2 µM). For the same compound, the MIC (Enterococcus faecalis [33]) was 2 µg/mL (≈ 4.08 µM).
In the case of `CO/N=C1/CN(c2c(F)cc3c(=O)c(C(=O)O)cn4c3c2OC[C@@H]4CF)CC1(C)CNC1CC1` (stereo partly drawn), the MIC (Escherichia coli [1]) is reported as 2 µg/mL (≈ 4.2 µM), the MIC (Escherichia coli [2]) is reported as 8 µg/mL (≈ 16.8 µM) and the MIC (Escherichia coli [3]) is reported as > 128 µg/mL. For the same compound, the MIC (Escherichia coli [4]) was > 128 µg/mL, the MIC (Escherichia coli [5]) was > 128 µg/mL and the MIC (Klebsiella pneumoniae [6]) was 32 µg/mL (≈ 67.2 µM). The MIC (Klebsiella pneumoniae [7]) was 32 µg/mL (≈ 67.2 µM), the MIC (Klebsiella pneumoniae [8]) was > 128 µg/mL and the MIC (Klebsiella pneumoniae [9]) was > 128 µg/mL. The MIC (Klebsiella pneumoniae [10]) was > 128 µg/mL, the MIC (Klebsiella pneumoniae [11]) was 128 µg/mL (≈ 269 µM) and the MIC (Klebsiella pneumoniae [12]) was 128 µg/mL (≈ 269 µM). It also gave an MIC (Pseudomonas aeruginosa [13]) of 32 µg/mL (≈ 67.2 µM), an MIC (Pseudomonas aeruginosa [14]) of 32 µg/mL (≈ 67.2 µM) and an MIC (Pseudomonas aeruginosa [15]) of 128 µg/mL (≈ 269 µM). For the same compound, the MIC (Pseudomonas aeruginosa [16]) was 128 µg/mL (≈ 269 µM), the MIC (Pseudomonas aeruginosa [17]) was 64 µg/mL (≈ 134 µM) and the MIC (Staphylococcus aureus [18]) was < 0.008 µg/mL. The MIC (Staphylococcus aureus [19]) was 4 µg/mL (≈ 8.39 µM), the MIC (Staphylococcus aureus [20]) was 0.03 µg/mL (≈ 0.063 µM) and the MIC (Staphylococcus aureus [21]) was 0.03 µg/mL (≈ 0.063 µM). The MIC (Staphylococcus aureus [22]) was 8 µg/mL (≈ 16.8 µM), the MIC (Staphylococcus aureus [23]) was 4 µg/mL (≈ 8.39 µM) and the MIC [24] was 16 µg/mL (≈ 33.6 µM). The MIC [25] was 16 µg/mL (≈ 33.6 µM), the MIC [26] was 4 µg/mL (≈ 8.39 µM) and the MIC [27] was 16 µg/mL (≈ 33.6 µM). The MIC [28] was 2 µg/mL (≈ 4.2 µM), the MIC (Streptococcus pneumoniae) was 0.25 µg/mL (≈ 0.525 µM) and the MIC (Enterococcus faecium [29]) was 8 µg/mL (≈ 16.8 µM). It also gave an MIC (Enterococcus faecium [30]) of 4 µg/mL (≈ 8.39 µM), an MIC (Enterococcus faecium [31]) of 16 µg/mL (≈ 33.6 µM) and an MIC (Enterococcus faecalis [32]) of 16 µg/mL (≈ 33.6 µM). For the same compound, the MIC (Enterococcus faecalis [33]) was 0.5 µg/mL (≈ 1.05 µM).
